Test results published in ChEMBL document CHEMBL3045565, “Microwave synthesis, characterization and bio-efficacy evaluation of novel chalcone based 6-carbethoxy-2-cyclohexen-1-one and 2H-indazol-3-ol derivatives” (Eur J Med Chem, 2013).
In brackets after ≈: the same amount, converted by molar mass.

Tested on: Xanthomonas oryzae
Assay: Antibacterial activity against Xanthomonas oryzae ITCC B-47 assessed as as growth inhibition at 100 ug/disk after 24 hr by disk diffusion method
Type: functional
Details: ITCC B-47, 24 h, read-out: DIZ

SMILES	zone of inhibition at 100 µg/disc
CCOC(=O)C1C(=O)C=C(c2ccc3c(c2)OCO3)CC1c1ccc(OC)cc1 (stereo not given)	0 mm
CCOC(=O)C1C(=O)C=C(c2ccccc2)CC1c1ccccc1 (stereo not given)	0 mm
CCOC(=O)C1C(=O)C=C(c2ccccc2)CC1c1ccc(OC)c(OC)c1 (stereo not given)	0 mm
CCOC(=O)C1C(=O)C=C(c2ccccc2)CC1c1ccc(C)cc1 (stereo not given)	0 mm
CCOC(=O)C1C(=O)C=C(c2ccc(C)cc2)CC1c1cc(OC)c(OC)c(OC)c1 (stereo not given)	0 mm
CCOC(=O)C1C(=O)C=C(c2ccc(F)cc2)CC1c1cccc([N+](=O)[O-])c1 (stereo not given)	0 mm
CCOC(=O)C1C(=O)C=C(c2ccc([N+](=O)[O-])cc2)CC1c1ccc2c(c1)OCO2 (stereo not given)	0 mm

Tested on: Dickeya chrysanthemi
Assay: Antibacterial activity against Erwinia chrysanthemi ITCC B-40 assessed as as growth inhibition at 100 ug/disk after 24 hr by disk diffusion method
Type: functional
Details: ITCC B-40, 24 h, read-out: DIZ
In short: (§1)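 Disk diffusion on nutrient agar. Strains kept on NA slants at 37 °C and subcultured in nutrient broth before testing. A log-phase culture was spread on solidified medium, and sterile disks were loaded with compound from DMSO stock. DMSO served as control, with commercial antibiotics for reference. Plates ran 24 h at 37 °C, and inhibition zones (mm) were read in quadruplicate.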

SMILES	zone of inhibition at 100 µg/disc
CCOC(=O)C1C(=O)C=C(c2ccc3c(c2)OCO3)CC1c1ccc(OC)cc1 (stereo not given)	0 mm
CCOC(=O)C1C(=O)C=C(c2ccccc2)CC1c1ccccc1 (stereo not given)	0 mm
CCOC(=O)C1C(=O)C=C(c2ccccc2)CC1c1ccc(OC)c(OC)c1 (stereo not given)	0 mm
CCOC(=O)C1C(=O)C=C(c2ccccc2)CC1c1ccc(C)cc1 (stereo not given)	0 mm
CCOC(=O)C1C(=O)C=C(c2ccc(C)cc2)CC1c1cc(OC)c(OC)c(OC)c1 (stereo not given)	0 mm
CCOC(=O)C1C(=O)C=C(c2ccc(F)cc2)CC1c1cccc([N+](=O)[O-])c1 (stereo not given)	10 mm
CCOC(=O)C1C(=O)C=C(c2ccc([N+](=O)[O-])cc2)CC1c1ccc2c(c1)OCO2 (stereo not given)	10 mm

Tested on: Rhizoctonia solani
Assay: Antifungal activity against Rhizoctonia solani ITCC 5563 by food poisoning method
Type: functional
Details: not given
In short: (§2)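 Poisoned food technique on PDA at several concentrations. A 5 mm mycelial plug from the growing edge of a 2-week-old colony was placed inoculum-side down at the plate centre. Plates incubated at 27 °C until control growth was nearly complete. Colony diameter measured, percent inhibition calculated against control, LC50 derived. Four replicates per treatment.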

SMILES	LC50
CCOC(=O)C1C(=O)C=C(c2ccc3c(c2)OCO3)CC1c1ccc(OC)cc1 (stereo not given)	396 µg/mL (≈ 1000 µM)
CCOC(=O)C1C(=O)C=C(c2ccccc2)CC1c1ccccc1 (stereo not given)	207 µg/mL (≈ 646 µM)
CCOC(=O)C1C(=O)C=C(c2ccccc2)CC1c1ccc(OC)c(OC)c1 (stereo not given)	198 µg/mL (≈ 520 µM)
CCOC(=O)C1C(=O)C=C(c2ccccc2)CC1c1ccc(C)cc1 (stereo not given)	233 µg/mL (≈ 697 µM)
CCOC(=O)C1C(=O)C=C(c2ccc(C)cc2)CC1c1cc(OC)c(OC)c(OC)c1 (stereo not given)	118 µg/mL (≈ 278 µM)
CCOC(=O)C1C(=O)C=C(c2ccc(F)cc2)CC1c1cccc([N+](=O)[O-])c1 (stereo not given)	157 µg/mL (≈ 410 µM)
CCOC(=O)C1C(=O)C=C(c2ccc([N+](=O)[O-])cc2)CC1c1ccc2c(c1)OCO2 (stereo not given)	29 µg/mL (≈ 70.8 µM)

Tested on: Athelia rolfsii
Assay: Antifungal activity against Athelia rolfsii ITCC 6181 by food poisoning method
Type: functional
Details: Agroathelia rolfsii
In short: as §2

SMILES	LC50
CCOC(=O)C1C(=O)C=C(c2ccc3c(c2)OCO3)CC1c1ccc(OC)cc1 (stereo not given)	380 µg/mL (≈ 963 µM)
CCOC(=O)C1C(=O)C=C(c2ccccc2)CC1c1ccccc1 (stereo not given)	304 µg/mL (≈ 949 µM)
CCOC(=O)C1C(=O)C=C(c2ccccc2)CC1c1ccc(OC)c(OC)c1 (stereo not given)	323 µg/mL (≈ 849 µM)
CCOC(=O)C1C(=O)C=C(c2ccccc2)CC1c1ccc(C)cc1 (stereo not given)	316 µg/mL (≈ 945 µM)
CCOC(=O)C1C(=O)C=C(c2ccc(C)cc2)CC1c1cc(OC)c(OC)c(OC)c1 (stereo not given)	345 µg/mL (≈ 813 µM)
CCOC(=O)C1C(=O)C=C(c2ccc(F)cc2)CC1c1cccc([N+](=O)[O-])c1 (stereo not given)	285 µg/mL (≈ 743 µM)
CCOC(=O)C1C(=O)C=C(c2ccc([N+](=O)[O-])cc2)CC1c1ccc2c(c1)OCO2 (stereo not given)	4310 µg/mL (≈ 10500 µM)

Tested on: Radical scavenging activity
Assay: Antioxidant activity assessed as DPPH free radical scavenging activity after 20 min by UV-Vis spectrophotometric analysis
Type: functional
Set-up: concentration or dose not given beside the values
Details: not given
In short: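 DPPH radical scavenging: samples were held at room temperature for 20 min in the dark, and absorbance was read at 517 nm. The control contained DMSO without compound, and methanol was used for baseline correction. Scavenging percentage was calculated from the absorbances.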

SMILES	Activity
CCOC(=O)C1C(=O)C=C(c2ccc3c(c2)OCO3)CC1c1ccc(OC)cc1 (stereo not given)	4.26%
CCOC(=O)C1C(=O)C=C(c2ccccc2)CC1c1ccccc1 (stereo not given)	3.33%
CCOC(=O)C1C(=O)C=C(c2ccccc2)CC1c1ccc(OC)c(OC)c1 (stereo not given)	4.23%
CCOC(=O)C1C(=O)C=C(c2ccccc2)CC1c1ccc(C)cc1 (stereo not given)	4.17%
CCOC(=O)C1C(=O)C=C(c2ccc(C)cc2)CC1c1cc(OC)c(OC)c(OC)c1 (stereo not given)	4.52%
CCOC(=O)C1C(=O)C=C(c2ccc(F)cc2)CC1c1cccc([N+](=O)[O-])c1 (stereo not given)	4.23%
CCOC(=O)C1C(=O)C=C(c2ccc([N+](=O)[O-])cc2)CC1c1ccc2c(c1)OCO2 (stereo not given)	3.6%

Tested on: Pseudomonas aeruginosa
Assay: Antibacterial activity against Pseudomonas aeruginosa MTCC 2581 assessed as growth inhibition at 100 ug/disk after 24 hr by disk diffusion method
Type: functional
Details: MTCC 2581, 24 h, read-out: DIZ
In short: as §1

SMILES	zone of inhibition at 100 µg/disc
CCOC(=O)C1C(=O)C=C(c2ccc3c(c2)OCO3)CC1c1ccc(OC)cc1 (stereo not given)	0 mm
CCOC(=O)C1C(=O)C=C(c2ccccc2)CC1c1ccccc1 (stereo not given)	0 mm
CCOC(=O)C1C(=O)C=C(c2ccccc2)CC1c1ccc(OC)c(OC)c1 (stereo not given)	5 mm
CCOC(=O)C1C(=O)C=C(c2ccccc2)CC1c1ccc(C)cc1 (stereo not given)	0 mm
CCOC(=O)C1C(=O)C=C(c2ccc(C)cc2)CC1c1cc(OC)c(OC)c(OC)c1 (stereo not given)	0 mm
CCOC(=O)C1C(=O)C=C(c2ccc(F)cc2)CC1c1cccc([N+](=O)[O-])c1 (stereo not given)	0 mm
CCOC(=O)C1C(=O)C=C(c2ccc([N+](=O)[O-])cc2)CC1c1ccc2c(c1)OCO2 (stereo not given)	0 mm

Tested on: Staphylococcus aureus
Assay: Antibacterial activity against Staphylococcus aureus MTCC 3160 assessed as growth inhibition at 100 ug/disk after 24 hr by disk diffusion method
Type: functional
Details: MTCC 3160, 24 h, read-out: DIZ
In short: as §1

SMILES	zone of inhibition at 100 µg/disc
CCOC(=O)C1C(=O)C=C(c2ccc3c(c2)OCO3)CC1c1ccc(OC)cc1 (stereo not given)	0 mm
CCOC(=O)C1C(=O)C=C(c2ccccc2)CC1c1ccccc1 (stereo not given)	0 mm
CCOC(=O)C1C(=O)C=C(c2ccccc2)CC1c1ccc(OC)c(OC)c1 (stereo not given)	0 mm
CCOC(=O)C1C(=O)C=C(c2ccccc2)CC1c1ccc(C)cc1 (stereo not given)	0 mm
CCOC(=O)C1C(=O)C=C(c2ccc(C)cc2)CC1c1cc(OC)c(OC)c(OC)c1 (stereo not given)	0 mm
CCOC(=O)C1C(=O)C=C(c2ccc(F)cc2)CC1c1cccc([N+](=O)[O-])c1 (stereo not given)	0 mm
CCOC(=O)C1C(=O)C=C(c2ccc([N+](=O)[O-])cc2)CC1c1ccc2c(c1)OCO2 (stereo not given)	0 mm

Tested on: Klebsiella pneumoniae
Assay: Antibacterial activity against Klebsiella pneumoniae MTCC 7028 assessed as growth inhibition at 100 ug/disk after 24 hr by disk diffusion method
Type: functional
Details: MTCC 7028, 24 h, read-out: DIZ
In short: as §1

SMILES	zone of inhibition at 100 µg/disc
CCOC(=O)C1C(=O)C=C(c2ccc3c(c2)OCO3)CC1c1ccc(OC)cc1 (stereo not given)	0 mm
CCOC(=O)C1C(=O)C=C(c2ccccc2)CC1c1ccccc1 (stereo not given)	10 mm
CCOC(=O)C1C(=O)C=C(c2ccccc2)CC1c1ccc(OC)c(OC)c1 (stereo not given)	0 mm
CCOC(=O)C1C(=O)C=C(c2ccccc2)CC1c1ccc(C)cc1 (stereo not given)	5 mm
CCOC(=O)C1C(=O)C=C(c2ccc(C)cc2)CC1c1cc(OC)c(OC)c(OC)c1 (stereo not given)	0 mm
CCOC(=O)C1C(=O)C=C(c2ccc(F)cc2)CC1c1cccc([N+](=O)[O-])c1 (stereo not given)	0 mm
CCOC(=O)C1C(=O)C=C(c2ccc([N+](=O)[O-])cc2)CC1c1ccc2c(c1)OCO2 (stereo not given)	0 mm

Tested on: Bacillus pumilus
Assay: Antibacterial activity against Bacillus pumilus MTCC 2466 assessed as growth inhibition at 100 ug/disk after 24 hr by disk diffusion method
Type: functional
Details: MTCC 2466, 24 h, read-out: DIZ
In short: as §1

SMILES	zone of inhibition at 100 µg/disc
CCOC(=O)C1C(=O)C=C(c2ccc3c(c2)OCO3)CC1c1ccc(OC)cc1 (stereo not given)	0 mm
CCOC(=O)C1C(=O)C=C(c2ccccc2)CC1c1ccccc1 (stereo not given)	0 mm
CCOC(=O)C1C(=O)C=C(c2ccccc2)CC1c1ccc(OC)c(OC)c1 (stereo not given)	0 mm
CCOC(=O)C1C(=O)C=C(c2ccccc2)CC1c1ccc(C)cc1 (stereo not given)	0 mm
CCOC(=O)C1C(=O)C=C(c2ccc(C)cc2)CC1c1cc(OC)c(OC)c(OC)c1 (stereo not given)	0 mm
CCOC(=O)C1C(=O)C=C(c2ccc(F)cc2)CC1c1cccc([N+](=O)[O-])c1 (stereo not given)	0 mm
CCOC(=O)C1C(=O)C=C(c2ccc([N+](=O)[O-])cc2)CC1c1ccc2c(c1)OCO2 (stereo not given)	0 mm

Tested on: Bacillus thuringiensis
Assay: Antibacterial activity against Bacillus thuringiensis MTCC 6941 assessed as growth inhibition at 100 ug/disk after 24 hr by disk diffusion method
Type: functional
Details: MTCC 6941, 24 h, read-out: DIZ
In short: as §1

SMILES	zone of inhibition at 100 µg/disc
CCOC(=O)C1C(=O)C=C(c2ccc3c(c2)OCO3)CC1c1ccc(OC)cc1 (stereo not given)	0 mm
CCOC(=O)C1C(=O)C=C(c2ccccc2)CC1c1ccccc1 (stereo not given)	0 mm
CCOC(=O)C1C(=O)C=C(c2ccccc2)CC1c1ccc(OC)c(OC)c1 (stereo not given)	0 mm
CCOC(=O)C1C(=O)C=C(c2ccccc2)CC1c1ccc(C)cc1 (stereo not given)	0 mm
CCOC(=O)C1C(=O)C=C(c2ccc(C)cc2)CC1c1cc(OC)c(OC)c(OC)c1 (stereo not given)	0 mm
CCOC(=O)C1C(=O)C=C(c2ccc(F)cc2)CC1c1cccc([N+](=O)[O-])c1 (stereo not given)	0 mm
CCOC(=O)C1C(=O)C=C(c2ccc([N+](=O)[O-])cc2)CC1c1ccc2c(c1)OCO2 (stereo not given)	0 mm
